Bioassay records as filed in PubChem BioAssay.
PABP polyA inh: blocks human PABP binding to poly(A) RNA; AID 2014; calls only at 35 µM; fluorescence polarization; P11940; 290,000 compounds, 1% hits;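 also: calls also rest on retests at 20 µM and on dose response follow-up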
eIF4H FP inh: inhibitors of RNA binding by human eIF4H. eIF4H fluorescence polarization binding assay. inhibition, % at 35 µM. 290,000 compounds, 0.94% hits. Q15056;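 also: calls also rest on retests at 20 µM and on dose response follow-up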
PABP1 MLLE inh: inhibitors of microRNA-mediated deadenylation, human PABP1 MLLE binding. GST-MLLE / FITC-PAM2 fluorescence polarization. inhibition, % at 20 µM. P11940. AID 588489. 360,000 compounds, 0.36% hits; in the data active = inhibition above about 35%, passing the limit was not always enough;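 also: plate controls were DMSO wells with GST-MLLE for no effect and wells lacking GST-MLLE protein for full effect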
RBBP9 inh: inhibitors of human serine hydrolase RBBP9 | recombinant RBBP9, FP-Rh probe fluorescence polarization | inhibition, % at 7.94 µM | O75884 | 220,000 compounds, 0.2% hits | AID 1515;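 active = inhibition above the campaign mean of all tested compounds plus 3 SD, cut at about 14% in these data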;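 also: plate controls were DMSO wells with RBBP9 for no effect and wells lacking RBBP9 protein for full effect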
Target sequence (O75884 whole entry, looked up): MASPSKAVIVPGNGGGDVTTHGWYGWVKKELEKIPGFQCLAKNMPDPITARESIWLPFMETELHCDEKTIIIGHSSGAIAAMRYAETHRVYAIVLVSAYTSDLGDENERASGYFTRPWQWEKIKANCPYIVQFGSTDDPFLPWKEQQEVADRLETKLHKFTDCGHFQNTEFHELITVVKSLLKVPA
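System: RBBP9 protein / Quantity: 2.5 µM RBBP9 dispensing solution, before mixing / Also added: Serine-hydrolase probe FP-Rh, 375 nM pre-mixing / Dosing: 7.94 µM single dose, 0.794% DMSO / Timing: enzyme-compound preincubation 30 min, then probe labeling 45 min, 25 °C / Signal: FP readout at 525/598 nm / Controls: DMSO-treated enzyme wells and wells lacking RBBP9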
TCR CD3 inh: inhibitors of human TCR-CD3 interaction | AID 651800 | 360,000 compounds, 0.37% hits | TAMRA-labeled TCR probe fluorescence, biochemical | inhibition, % at 9.4 µM; in the data active = inhibition above about 19%;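 also: recombinant mutant TCR 2C K166C tagged with TAMRA read by polarization; 0% = receptor in buffer alone and 100% = receptor with positive control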
* marks the source's active call; other numbers are inactive results; i = inactive; u = inconclusive; x = not tested or not shown; + = active, no number. The list is not random: actives were taken first. Their share in the collection is about 1.6%. Unless noted, no rule for the calls is given here.

SMILES	PABP polyA inh	eIF4H FP inh	PABP1 MLLE inh	RBBP9 inh	TCR CD3 inh
COc1cc2[nH]c(=O)n(-c3cccc(Cl)c3)c(=O)c2cc1OC	i	-3	7	-1	5
C=CCN1C(=O)NC(=O)/C(=C\c2ccc(-c3ccccc3[N+](=O)[O-])o2)C1=O	i	2	24	-8	-2
Cc1ccc(/C=C2/C(=O)NC(=O)N(CCc3ccc(F)cc3)C2=O)o1	+	u	-30	-9	-3
CCOCCCN=Cc1c(O)n(Cc2ccccc2)c(=O)[nH]c1=O	i	-2	2	-4	-7
O=C(NC1CCCCC1)N1Cc2ccc(Br)cc2-n2nncc2C1	x	x	x	x	-2
CS(=O)(=O)N1Cc2cc(Br)ccc2-n2nncc2C1	x	x	x	x	-4
Cn1c(O)c(C(c2ccncc2)c2c(O)n(C)c(=S)n(C)c2=O)c(=O)n(C)c1=S	i	-4	-2	-4	-12
Clc1ccc([C@H]2CC3CCC2N3)cn1 (stereo not given in full)	x	x	x	x	-5
Cc1ccc(N2Cc3ccccc3-n3nncc3C2)cc1	x	x	x	x	8
CN(C)c1ccc(/C=C2\C(=O)NC(=O)N(CCc3ccc(F)cc3)C2=O)cc1	+	111*	-116	-9	-42
COc1ccc(/C=C2/C(=O)NC(=O)N(C3CCCCC3)C2=O)cc1CSc1ccccn1	i	9	x	0	-1
CCCCn1c(O)c(C(C)=NC(C)c2ccccc2)c(=O)[nH]c1=O (stereo not given)	+	+	-3	-5	-2
NC(=S)c1cn(C2OC(CO)C(O)C2O)c2ncnc(N)c12 (stereo not given)	i	-3	43*	-8	7
O=c1[nH]c2cc(Cl)ccc2n1C1CCN(Cc2ccc(-c3nc4ccc(F)cc4nc3-c3ccccc3)cc2)CC1	x	x	x	x	6
O=C(NCCN1CCC2(CC1)C(=O)NCN2c1ccccc1)C(c1ccccc1)c1ccccc1	x	x	x	x	-6
CCC12CCN(CC3(O)CC3)C(Cc3ccc(O)cc31)C2(C)C (stereo not given)	x	x	x	x	0
COP(=O)(OC)OC=C(Cl)Cl	x	x	x	x	8
C=CCn1c(O)c(/C=C2/C=CC=N2)c(=O)[nH]c1=O	+	88*	-8	-7	10
Cc1c2cnn(CC(=O)N3CCC4(CC3)OCCO4)c(=O)c2c(C)n1Cc1cccc(Cl)c1	i	-1	12	x	-4
O=C(N/N=C/c1c(O)n(Cc2ccccc2)c(=O)[nH]c1=O)c1ccccc1O	i	4	-18	1	74*
COc1ccc2nc(-c3ccc(CN4CCC(n5nnc6ccccc65)CC4)cc3)c(-c3ccccc3)nc2c1	x	x	x	x	-8
CC(=O)c1c(O)n(-c2cccc(Cl)c2)c(=O)[nH]c1=O (tested in a mixture with another compound)	+	112*	-57	-3	-11
O=C(O)CCn1cc(C=C2C(=O)NC(=S)NC2=O)c(-c2ccccc2)n1	i	4	42*	-5	-4
O=C1/C(=C\c2cc3c(cc2Br)OCO3)N2CCC1CC2	+	70*	17	8	x
O=C1C(Cl)=CC(=Nc2ccc(O)cc2)C=C1Cl	x	x	46*	x	-3
SMILES	PABP polyA inh	eIF4H FP inh	PABP1 MLLE inh	RBBP9 inh	TCR CD3 inh
Clc1cc(Cl)cc(CN2Cc3cc(Br)ccc3-n3nncc3C2)c1	x	x	x	x	0
CCCCn1c(O)c(C(CC)=NC(C)c2ccccc2)c(=O)[nH]c1=O (stereo not given)	i	-11	-8	-2	5
COc1ccc(C=C2C(=O)N(C)C(=O)N(C)C2=O)cc1CSc1ccccn1	+	u	12	1	-3
N#Cc1ccc(NC(=S)N2Cc3ccc(Br)cc3-n3nncc3C2)cc1	x	x	x	x	-2
O=C(c1ccc(Cl)cc1)N1CCC2(CC1)OCCO2	i	2	2	x	-8
O=c1[nH]c(=O)n(-c2ccccc2)c(O)c1N=Nc1ccc(Br)cc1	i	2.1*	-1	1	-1
O=C1NC(=O)N(Cc2ccco2)C(=O)/C1=C/c1ccc(-c2cccc([N+](=O)[O-])c2)o1	+	78*	0	-3	x
c1ccc(P(c2ccccn2)c2ccccn2)cc1	i	0	44*	-9	-6
Cc1ccc2nc(-c3ccc(CN4CCC(n5nnc6ccccc65)CC4)cc3)c(-c3ccccc3)nc2c1	x	x	x	x	4
CC(=O)Nc1ccc(OC(=O)N(C)c2ccc(C)cc2)cc1	i	3	-10	x	-2
COCCN1C(=O)NC(=O)/C(=C\c2ccc(F)cc2)C1=O	i	20	12	1	-1
O=C(O)CCn1cc(C=C2C(=O)NC(=S)NC2=O)c(-c2cc3ccccc3oc2=O)n1	i	-12	11	-3	-12
Cc1cc(/C=C2\C(=O)NC(=O)N(c3ccc(Cl)cc3)C2=O)c(C)n1-c1cccc(C(=O)O)c1	+	u	-11	x	-4
S=C(c1ccc(Cl)cc1)N1CCOCC1	i	-14	44*	-7	7
O=C1CC[C@@]2(O)[C@H]3Cc4ccc(O)c5c4[C@@]2(CCN3CC2CC2)C1O5 (stereo not given in full)	x	x	x	x	-10
COc1cc2c(cc1O)C[C@H]1NCCc3cc4c(c-2c31)OCO4	+	64*	-6	-7	8
Cn1ccnc1P(=S)(c1nccn1C)N1CCOCC1	i	-11	37*	-4	-7
Cn1c(O)c(C(c2ccccn2)c2c(O)n(C)c(=S)n(C)c2=O)c(=O)n(C)c1=S	i	57*	14	-8	0
O=C(Cn1ncc2c3ccccc3n(Cc3cccc(Cl)c3)c2c1=O)N1CCC2(CC1)OCCO2	+	73*	-22	-2	10
O=Cc1cn(CCCOc2ccccc2)c2ccccc12	+	u	-14	6	8
NC(=O)OCCSc1nnc(-c2cccc(C(N)=S)c2)o1	i	2	41*	-9	12
COc1cc2c(cc1OC)-c1c3c(cc4c1[C@@H](C2)N(C)CC4)OCO3	i	16	-33	-4	3
Oc1cc2c(cc1O)[C@H]1c3ccccc3CN[C@@H]1CC2	i	-4	x	22*	x
C[C@H](Cc1ccc(OCC(=O)O)cc1)NC[C@H](O)c1cccc(Cl)c1	x	x	x	x	4
COc1ccc(CC2C(=O)N(C)C(=O)N(C)C2=O)c(OC)c1	i	-3	42*	2	-2
SMILES	PABP polyA inh	eIF4H FP inh	PABP1 MLLE inh	RBBP9 inh	TCR CD3 inh
Nc1ncnc2c1ccn2[C@@H]1O[C@H](CO)[C@@H](O)[C@H]1O	x	x	-1	x	-2
O=c1[nH]c(=O)n(Cc2ccccc2)c(O)c1C=NCCCO	+	54*	-96	-3	6
CC(=O)Nc1ccc(OC(=O)N(C)c2ccccc2)cc1	i	+	12	-17	7
O=C(N/N=C/c1c(O)n(Cc2ccc(F)cc2)c(=O)[nH]c1=O)c1ccccc1O	i	85	-18	-9	12
C=CCN1C(=O)NC(=O)/C(=C/c2cc3c4c(c2)CCCN4CCC3)C1=O	i	77*	-129	-4	11
C=CCN1C(=O)NC(=O)/C(=C/c2cnc(SC)nc2)C1=O	i	4	18	2	-5
